Laboratory results from ChEMBL document CHEMBL3421623 (J Med Chem, 2015).

Tests used:
[1] = molecular target: T1, Aromatase (Homo sapiens, UniProt P11511); experiment: Inhibition of human recombinant aromatase using 7-methoxy-trifluoromethylcoumarin as substrate assessed as formation of fluorescent metabolite after 30 mins by fluorescence assay
T1 sequence (P11511 whole entry): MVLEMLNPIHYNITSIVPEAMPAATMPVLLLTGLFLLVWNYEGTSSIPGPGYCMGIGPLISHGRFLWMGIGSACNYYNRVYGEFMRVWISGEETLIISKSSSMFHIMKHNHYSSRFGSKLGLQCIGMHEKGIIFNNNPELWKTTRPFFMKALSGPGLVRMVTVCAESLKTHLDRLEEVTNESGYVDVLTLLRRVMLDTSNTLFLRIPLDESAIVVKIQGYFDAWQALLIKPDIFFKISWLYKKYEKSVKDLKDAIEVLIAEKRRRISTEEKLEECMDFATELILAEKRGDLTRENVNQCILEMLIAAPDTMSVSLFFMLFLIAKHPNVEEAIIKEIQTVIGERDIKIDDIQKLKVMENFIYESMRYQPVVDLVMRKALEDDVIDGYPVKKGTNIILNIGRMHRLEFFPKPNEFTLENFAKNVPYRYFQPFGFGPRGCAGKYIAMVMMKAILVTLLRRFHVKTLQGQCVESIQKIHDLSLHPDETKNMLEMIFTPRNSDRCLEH
In short: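 Recombinant human CYP19 with MFC substrate, converted to fluorescent HFC, in 0.1 M potassium phosphate pH 7.4. NADPH-regenerating mix (NADP⁺, MgCl₂, glucose-6-phosphate, G6PDH); compound prewarmed 10 min at 37 °C, then 30 min reaction stopped with Tris base in acetonitrile. Activity as % of vehicle control; IC50 from one-site competition fit; Ki from Lineweaver–Burk data by nonlinear regression.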

[2] = molecular target: Cytochrome P450 2D6 (Homo sapiens, UniProt P10635); experiment: Inhibition of human recombinant CYP2D6 after 30 mins by fluorescence assay; assay type: ADME
[3] = molecular target: Cytochrome P450 3A4 (Homo sapiens, UniProt P08684); experiment: Inhibition of human recombinant CYP3A4 assessed as metabolism of 7-benzyloxy-4-trifluoromethylcoumarin to HFC after 30 mins by fluorescence assay; assay type: ADME
[4] = molecular target: Cytochrome P450 3A5 (Homo sapiens, UniProt P20815); experiment: Inhibition of human recombinant CYP3A5 assessed as metabolism of 7-benzyloxy-4-trifluoromethylcoumarin to HFC after 30 mins by fluorescence assay; assay type: ADME
[5] = molecular target: T2, Cytochrome P450 1A2 (Homo sapiens, UniProt P05177); experiment: Inhibition of human recombinant CYP1A2 assessed as metabolism of 3-cyano-7-ethoxycoumarin after 30 mins by fluorescence assay; assay type: ADME
T2 sequence (P05177 whole entry): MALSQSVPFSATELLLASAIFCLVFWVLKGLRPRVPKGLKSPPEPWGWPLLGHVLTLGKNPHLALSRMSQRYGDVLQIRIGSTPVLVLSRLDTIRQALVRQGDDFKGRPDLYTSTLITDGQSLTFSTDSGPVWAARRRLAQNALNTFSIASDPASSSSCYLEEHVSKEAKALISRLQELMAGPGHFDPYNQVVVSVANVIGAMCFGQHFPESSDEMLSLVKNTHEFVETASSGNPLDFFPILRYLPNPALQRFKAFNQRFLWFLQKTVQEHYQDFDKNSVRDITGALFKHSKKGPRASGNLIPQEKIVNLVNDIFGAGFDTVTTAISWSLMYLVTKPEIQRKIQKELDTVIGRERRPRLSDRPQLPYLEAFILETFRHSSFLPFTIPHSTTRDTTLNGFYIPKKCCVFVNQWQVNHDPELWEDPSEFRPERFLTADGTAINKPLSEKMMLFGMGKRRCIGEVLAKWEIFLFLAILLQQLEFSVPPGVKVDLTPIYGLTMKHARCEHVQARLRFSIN

[6] = molecular target: T3, Estrogen receptor (Homo sapiens, UniProt P03372); experiment: Displacement of fluorescein-labeled ES2 from human recombinant ERalpha receptor after 2 hrs by fluorescence polarization assay
T3 sequence (P03372 whole entry): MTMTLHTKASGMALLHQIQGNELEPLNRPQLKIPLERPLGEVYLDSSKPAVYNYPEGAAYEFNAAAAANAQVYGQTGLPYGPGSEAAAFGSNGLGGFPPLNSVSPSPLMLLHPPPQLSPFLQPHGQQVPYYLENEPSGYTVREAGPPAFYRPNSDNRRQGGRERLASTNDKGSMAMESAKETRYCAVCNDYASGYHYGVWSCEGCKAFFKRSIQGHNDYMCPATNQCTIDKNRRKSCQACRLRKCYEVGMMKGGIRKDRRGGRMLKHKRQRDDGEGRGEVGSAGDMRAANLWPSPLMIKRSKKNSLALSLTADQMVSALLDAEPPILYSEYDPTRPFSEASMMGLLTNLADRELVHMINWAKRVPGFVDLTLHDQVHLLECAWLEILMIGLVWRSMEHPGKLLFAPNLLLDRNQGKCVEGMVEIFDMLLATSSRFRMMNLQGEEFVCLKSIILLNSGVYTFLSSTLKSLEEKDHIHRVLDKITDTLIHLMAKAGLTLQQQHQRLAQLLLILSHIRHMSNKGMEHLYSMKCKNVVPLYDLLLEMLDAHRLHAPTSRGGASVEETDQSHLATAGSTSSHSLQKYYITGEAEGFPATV
In short: (§1)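 Fluorescence polarization competition. Compound in methanol or DMSO mixed with ES2 screening buffer (100 mM potassium phosphate, 100 μg/mL BGG, 0.02% NaN₃). Preformed complex added to final 9 nM ES2 with 30 nM ER-α or 20 nM ER-β. Polarization expressed as % of vehicle control; EC50 from one-site competition fit.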

[7] = molecular target: Estrogen receptor beta (Homo sapiens, UniProt Q92731); experiment: Displacement of fluorescein-labeled ES2 from human recombinant ERbeta receptor after 2 hrs by fluorescence polarization assay; in short: as §1
[8] = molecular target: T4, Cytochrome P450 2A6 (Homo sapiens, UniProt P11509); experiment: Inhibition of human recombinant CYP2A6 assessed as metabolism of coumarin to 7-hydroxycoumarin after 30 mins by fluorescence assay; assay type: ADME
T4 sequence (P11509 whole entry): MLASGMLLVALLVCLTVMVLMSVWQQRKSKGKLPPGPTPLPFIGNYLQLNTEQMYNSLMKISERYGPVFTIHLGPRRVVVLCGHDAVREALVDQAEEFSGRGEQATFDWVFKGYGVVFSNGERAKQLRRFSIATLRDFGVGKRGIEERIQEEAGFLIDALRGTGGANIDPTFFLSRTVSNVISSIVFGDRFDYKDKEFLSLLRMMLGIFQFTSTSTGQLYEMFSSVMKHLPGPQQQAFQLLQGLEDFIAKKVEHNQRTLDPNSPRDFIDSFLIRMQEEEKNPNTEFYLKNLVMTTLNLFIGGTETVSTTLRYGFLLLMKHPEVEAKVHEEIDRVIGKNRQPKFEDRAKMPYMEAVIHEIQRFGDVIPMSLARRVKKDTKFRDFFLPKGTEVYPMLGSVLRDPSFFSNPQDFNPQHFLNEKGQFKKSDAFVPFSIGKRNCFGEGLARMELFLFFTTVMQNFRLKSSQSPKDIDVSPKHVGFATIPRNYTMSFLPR

[9] = molecular target: T5, Estrogen receptor (Homo sapiens) (UniProt P03372); experiment: Antiestrogenic effect at estrogen receptor in human MCF7 cells assessed as inhibition of E2-induced progesterone receptor mRNA expression at 1000 nM after 24 hrs by real time quantitative PCR; assay type: cell-based; set-up: scale not given: the % may be the effect or the level left
T5 sequence (whole entry): T3 sequence (P03372 whole entry)
In short: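 MCF-7 cells (10⁵/well) grown in MEM + 10% FBS at 37 °C, 5% CO₂, then preconditioned 72 h in charcoal-stripped FBS. Treated 24 h with 1 μM compound or vehicle (0.1% methanol) plus 10 nM E2 in MEM/10% charcoal-stripped FBS. PGR mRNA extracted after genomic DNA removal and quantified by qPCR (40 cycles, Ct). Reported as % of E2-alone expression (100%); 1 μM endoxifen as positive control.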

Chain of Cytochrome P450 3A4 (P08684 whole entry): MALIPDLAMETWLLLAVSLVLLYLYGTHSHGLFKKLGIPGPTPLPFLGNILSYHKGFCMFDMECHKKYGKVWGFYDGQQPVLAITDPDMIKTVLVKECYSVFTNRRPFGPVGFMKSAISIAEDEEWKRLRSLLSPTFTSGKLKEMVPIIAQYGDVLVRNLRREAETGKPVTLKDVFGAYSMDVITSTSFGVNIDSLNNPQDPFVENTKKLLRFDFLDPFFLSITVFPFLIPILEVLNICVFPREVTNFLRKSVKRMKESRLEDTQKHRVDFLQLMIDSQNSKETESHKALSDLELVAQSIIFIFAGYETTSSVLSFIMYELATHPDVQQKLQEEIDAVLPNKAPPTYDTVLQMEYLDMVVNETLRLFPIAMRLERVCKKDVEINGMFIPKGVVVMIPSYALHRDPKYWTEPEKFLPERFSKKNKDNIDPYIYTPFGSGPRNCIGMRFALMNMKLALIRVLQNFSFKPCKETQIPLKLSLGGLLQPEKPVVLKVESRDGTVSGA
Chain of Cytochrome P450 3A5 (P20815 whole entry): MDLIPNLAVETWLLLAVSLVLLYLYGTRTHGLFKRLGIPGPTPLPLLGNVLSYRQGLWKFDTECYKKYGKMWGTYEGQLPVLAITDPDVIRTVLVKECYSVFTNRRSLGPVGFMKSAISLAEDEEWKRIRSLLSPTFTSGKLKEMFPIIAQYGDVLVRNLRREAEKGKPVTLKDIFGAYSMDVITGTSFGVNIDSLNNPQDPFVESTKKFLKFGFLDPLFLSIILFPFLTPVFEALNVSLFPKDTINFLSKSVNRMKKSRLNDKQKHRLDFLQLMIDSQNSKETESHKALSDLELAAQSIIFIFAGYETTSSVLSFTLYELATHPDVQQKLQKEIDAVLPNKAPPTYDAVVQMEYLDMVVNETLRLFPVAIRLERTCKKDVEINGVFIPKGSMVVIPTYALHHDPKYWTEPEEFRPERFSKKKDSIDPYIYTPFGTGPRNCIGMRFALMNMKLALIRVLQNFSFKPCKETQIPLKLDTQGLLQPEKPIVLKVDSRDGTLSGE
Chain of Cytochrome P450 2D6 (P10635 whole entry): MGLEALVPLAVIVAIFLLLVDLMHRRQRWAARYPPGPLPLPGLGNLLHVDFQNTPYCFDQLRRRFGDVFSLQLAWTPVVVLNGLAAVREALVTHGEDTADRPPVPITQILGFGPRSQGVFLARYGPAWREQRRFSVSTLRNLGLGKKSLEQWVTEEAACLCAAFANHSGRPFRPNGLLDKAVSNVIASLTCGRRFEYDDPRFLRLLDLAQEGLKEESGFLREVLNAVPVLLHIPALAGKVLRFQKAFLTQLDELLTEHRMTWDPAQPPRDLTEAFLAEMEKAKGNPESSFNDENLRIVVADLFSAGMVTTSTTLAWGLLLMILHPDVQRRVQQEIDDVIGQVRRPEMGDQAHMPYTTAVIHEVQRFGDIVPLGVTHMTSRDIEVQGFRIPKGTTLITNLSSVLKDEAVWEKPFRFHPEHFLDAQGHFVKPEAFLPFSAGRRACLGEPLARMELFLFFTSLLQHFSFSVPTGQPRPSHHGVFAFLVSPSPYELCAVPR
Chain of Estrogen receptor beta (Q92731 whole entry): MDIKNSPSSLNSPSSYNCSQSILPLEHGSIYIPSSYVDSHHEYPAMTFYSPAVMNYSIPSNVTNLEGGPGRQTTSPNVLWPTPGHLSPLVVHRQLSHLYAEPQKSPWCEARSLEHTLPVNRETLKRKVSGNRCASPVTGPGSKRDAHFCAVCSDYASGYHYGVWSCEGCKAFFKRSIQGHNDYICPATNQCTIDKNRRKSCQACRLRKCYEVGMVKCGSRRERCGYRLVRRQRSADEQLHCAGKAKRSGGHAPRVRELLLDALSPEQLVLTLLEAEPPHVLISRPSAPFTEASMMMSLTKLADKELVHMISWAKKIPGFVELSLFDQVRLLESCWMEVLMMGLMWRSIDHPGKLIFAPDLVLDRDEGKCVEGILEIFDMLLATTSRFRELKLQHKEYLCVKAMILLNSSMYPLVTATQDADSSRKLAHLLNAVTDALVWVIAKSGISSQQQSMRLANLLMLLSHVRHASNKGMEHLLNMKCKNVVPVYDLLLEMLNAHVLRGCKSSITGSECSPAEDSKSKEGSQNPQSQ

Work on `CC/C(=C(/c1ccc(O)cc1)c1ccc(OCCN)cc1)c1ccc(O)cc1` (mixture of isomers) yielded an IC50 [1] of 45 nM, an IC50 [2] of 3600 nM and a Ki ([2]; read-out: Ki) of 423 nM. It also gave an IC50 [3] of 1880 nM, a Ki [3] of 1640 nM and an IC50 [4] of 556 nM. It also gave a Ki [4] of 855 nM, an IC50 [5] of 207 nM and a Ki [5] of 56 nM. For the same molecule, the EC50 [6] was 15 nM, the EC50 [7] was 9.5 nM and the Ki [8] was 710 nM. It also gave an Activity [9] of 14%.
